≈ marks a conversion by molar mass, not a printed value. Calls of active or inactive are those of the source. No cut-off for these calls is given here.
Tests used:
[1] = Thermodynamic solubility of the compound in phosphate buffer at pH 7.2 to 7.4 after 48 hrs by UV-HPLC analysis; type: physicochemical; settings: read-out: Therm_solubility
Method in brief: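 About 1 mg of compound ground and suspended in 1.0 mL phosphate buffer (pH 7.2–7.4), then shaken 48 h at 25 °C. Suspension filtered (0.45 μm), filtrate diluted in CH3CN and analysed by HPLC with UV detection at 254 nm. Concentration taken from a calibration curve and corrected for dilution.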

[2] = biological target: T1, Peroxisome proliferator-activated receptor gamma (Homo sapiens) (UniProt P37231); assay: Agonist activity at human PPAR-gamma1 LBD (176 to 477) transfected in african green monkey CV1 cells after 40 hrs by beta galactosidase-based luciferase reporter gene assay relative to rosiglitazone; type: cell-based; settings: CV-1
T1 sequence (whole entry): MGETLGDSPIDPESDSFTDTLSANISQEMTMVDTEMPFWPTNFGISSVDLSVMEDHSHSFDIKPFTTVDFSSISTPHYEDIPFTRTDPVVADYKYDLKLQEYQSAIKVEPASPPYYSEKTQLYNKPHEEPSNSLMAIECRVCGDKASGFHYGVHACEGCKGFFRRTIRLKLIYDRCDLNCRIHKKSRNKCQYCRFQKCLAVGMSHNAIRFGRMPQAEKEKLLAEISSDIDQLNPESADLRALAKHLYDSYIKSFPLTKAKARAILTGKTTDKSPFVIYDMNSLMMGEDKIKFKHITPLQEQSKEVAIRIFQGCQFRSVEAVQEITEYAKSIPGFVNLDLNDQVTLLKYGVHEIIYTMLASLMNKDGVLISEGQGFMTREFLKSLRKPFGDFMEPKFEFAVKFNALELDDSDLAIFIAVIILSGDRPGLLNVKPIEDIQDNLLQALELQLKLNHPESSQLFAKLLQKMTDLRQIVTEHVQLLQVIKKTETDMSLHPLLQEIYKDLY
Method in brief: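 GAL4-PPAR chimera transactivation in CV-1 cells (0.5×10^5/well, 24 h), lipofected 5 h with 30 ng receptor plasmid, 250 ng MH100x4-tk-luc reporter, 350 ng pCMX-βGAL normalisation plasmid, 120 ng pGEM4 carrier. Compounds for 40 h. Luciferase and βGAL read from lysates. Activity scaled between 0.1% DMSO (minimum) and 10^-5 M rosiglitazone maleate (maximum). EC50 = concentration giving 50% maximal reporter activity.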

[3] = biological target: T2, Peroxisome proliferator-activated receptor gamma (Homo sapiens, UniProt P37231); assay: Agonist activity at human PPAR-gamma1 LBD (176 to 477) transfected in african green monkey CV1 cells after 40 hrs by beta galactosidase-based luciferase reporter gene assay; type: cell-based, CV-1
T2 sequence (P37231 whole entry): T1 sequence (whole entry)
Method in brief: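 CV-1 cells seeded at 0.5×10^5 per well, cultured 24 h, then lipofected for 5 h. Transfection mix: 30 ng GAL4-PPAR chimeric receptor plasmid, 250 ng MH100x4-tk-luc reporter, 350 ng pCMX-βGAL for normalization, 120 ng pGEM4 carrier. Compounds added for 40 h, then luciferase and βGAL read in lysates. Activity scaled between 0.1% DMSO (minimum) and 10^-5 M rosiglitazone maleate (maximum). EC50 is the concentration giving 50% of maximal reporter activity.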

[4] = biological target: T3, Peroxisome proliferator-activated receptor gamma (Mus musculus) (UniProt P37238); assay: Agonist activity at PPAR-gamma in mouse 3T3-L1 cells assessed as adipocyte differentiation after 6 days by Oil Red O staining; type: cell-based
T3 sequence (whole entry): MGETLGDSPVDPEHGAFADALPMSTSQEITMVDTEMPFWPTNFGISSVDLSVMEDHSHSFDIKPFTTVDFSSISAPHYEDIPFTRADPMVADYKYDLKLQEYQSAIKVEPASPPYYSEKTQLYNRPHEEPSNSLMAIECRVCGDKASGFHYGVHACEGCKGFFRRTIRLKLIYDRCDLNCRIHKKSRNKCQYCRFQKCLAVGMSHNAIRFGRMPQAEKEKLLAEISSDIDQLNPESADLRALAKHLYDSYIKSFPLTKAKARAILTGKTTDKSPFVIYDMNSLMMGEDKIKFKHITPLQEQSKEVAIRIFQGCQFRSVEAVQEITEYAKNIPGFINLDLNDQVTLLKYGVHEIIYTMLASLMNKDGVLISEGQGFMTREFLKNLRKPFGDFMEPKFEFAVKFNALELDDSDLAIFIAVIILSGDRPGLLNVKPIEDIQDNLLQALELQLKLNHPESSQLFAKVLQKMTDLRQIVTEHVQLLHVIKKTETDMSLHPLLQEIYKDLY
Method in brief: (§1)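 3T3-L1 cells grown in DMEM with 10% FBS. At confluence, differentiation started with 1 μM dexamethasone, 0.5 mM IBMX and 5 μg/mL insulin for 2 days. Ligands then added at 1–1000 nM. After 6 days cells stained with Oil Red O and adipogenesis read as absorbance at OD550. Error bars are SD.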

[5] = biological target: T3, Peroxisome proliferator-activated receptor gamma (Mus musculus); assay: Agonist activity at PPAR-gamma in mouse 3T3-L1 cells assessed as induction of triglyceride accumulation at 1 to 1000 nM after 6 days by Oil Red O staining; type: cell-based; method in brief: as §1
[6] = biological target: T3, Peroxisome proliferator-activated receptor gamma (Mus musculus); assay: Agonist activity at PPAR-gamma in mouse 3T3-L1 cells assessed as adipocyte differentiation at 1 to 1000 nM after 6 days by Oil Red O staining; type: cell-based; method in brief: as §1
[7] = Induction of apoptosis in human OUMS-24 cells at 100 uM after 72 hrs by Hoechst 33342/propidium iodide staining-based fluorescence microscopy; type: cell-based; settings: oums-24, 72 h
Method in brief: (§2)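 OCUM-2MD3 cells grown in DMEM/F12 (1:1); OUMS-24 normal fibroblasts grown in DMEM; both media with 10% FBS, 100 μg/mL kanamycin and 0.5 μg/mL Fungizone. Cells plated, incubated 24 h, then treated with compound at 1–100 μM for 72 h. Stained with 1 μg/mL Hoechst 33342 plus 5 μg/mL propidium iodide for 20 min in the dark and examined by fluorescence microscopy. Cells with fragmented or shrunken nuclei counted as apoptotic; result given as % increase over DMSO control.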

OCUM-2MD3 [8] = assay: Induction of apoptosis in human OCUM-2MD3 cells at 10 to 100 uM after 72 hrs by Hoechst 33342/propidium iodide staining-based fluorescence microscopy; type: functional, cell-based; method in brief: as §2
OCUM-2MD3 [9] = assay: Induction of apoptosis in human OCUM-2MD3 cells after 72 hrs by Hoechst 33342/propidium iodide staining-based fluorescence microscopy; type: functional, cell-based; method in brief: as §2
[10] = Induction of apoptosis in human OUMS-24 cells after 72 hrs by Hoechst 33342/propidium iodide staining-based fluorescence microscopy; type: cell-based; settings: oums-24, 72 h; method in brief: as §2
[11] = biological target: T3, Peroxisome proliferator-activated receptor gamma (Mus musculus); assay: Partial agonist activity at PPAR-gamma in mouse 3T3-L1 cells assessed as adipocyte differentiation at […] after 6 days by Oil Red O staining; type: cell-based; method in brief: as §1

Row | SMILES | solubility thermodynamic at 48 h [1] [µg/mL] | Efficacy [2] [%] | EC50 [3] [nM] | further results
1 | CCCOc1ccc(C[C@@H](Cc2ccccc2)C(=O)O)cc1CNC(=O)c1ccc(-c2cccnc2)cc1 | 69.5 (≈ 137 µM) | 100 | 844 | –
2 | CCCOc1ccc(C[C@@H](Cc2ccccc2)C(=O)O)cc1CNC(=O)c1ccc(-c2ccncc2)cc1 | 34.1 (≈ 67 µM) | 108 | 1690 | –
3 | CCCOc1ccc(C[C@H](CC)C(=O)O)cc1CNC(=O)c1ccc(C23CC4CC(CC(C4)C2)C3)cc1 | – | – | – | Activity [4]: Dose-dependent effect; Activity [5]: Active; Activity [6]: Active
4 | CCCOc1ccc(C[C@@H](Cc2ccccc2)C(=O)O)cc1CNC(=O)c1ccc(-c2ccc(F)cc2)cc1 | < 1 | 104 | 103 | –
5 | CCCOc1ccc(C[C@@H](Cc2ccccc2)C(=O)O)cc1CNC(=O)c1ccc(-c2ccccn2)cc1 | 17 (≈ 33.4 µM) | 113 | 186 | –
6 | CCCOc1ccc(C[C@H](Cc2ccccc2)C(=O)O)cc1CNC(=O)c1ccc(C23CC4CC(CC(C4)C2)C3)cc1 | < 1 | – | – | Activity [7]: Toxic; Activity (OCUM-2MD3 [8]): Active; Activity (OCUM-2MD3 [9]): Dose-dependent effect
7 | CCCOc1ccc(C[C@@H](Cc2ccccc2)C(=O)O)cc1CNC(=O)c1ccc(-c2cnccn2)cc1 | 32.2 (≈ 63.2 µM) | 58.2 | 714 | –
8 | CCCOc1ccc(C[C@@H](Cc2ccccc2)C(=O)O)cc1CNC(=O)c1ccc(-c2cncnc2)cc1 | 190 (≈ 373 µM) | 82.7 | 3100 | –
9 | CCc1ccc(CCOc2ccc(CC3SC(=O)NC3=O)cc2)nc1 (centres undefined) [PIOGLITAZONE] | – | – | – | Activity [10]: Non-toxic; Activity (OCUM-2MD3 [9]): Dose-dependent effect

More lines, main results first:

Row | solubility thermodynamic at 48 h [1] [µg/mL] | Efficacy [2] [%] | EC50 [3] [nM] | SMILES | further results
10 | < 1 | 95.7 | 85.9 | CCCOc1ccc(C[C@@H](Cc2ccccc2)C(=O)O)cc1CNC(=O)c1ccc(-c2ccccc2)cc1 | –
11 | < 1 | 76 | 65.2 | CCCOc1ccc(C[C@@H](Cc2ccccc2)C(=O)O)cc1CNC(=O)c1ccc(-c2cccs2)cc1 | –
12 | < 1 | 72.7 | 73.8 | CCCOc1ccc(C[C@@H](Cc2ccccc2)C(=O)O)cc1CNC(=O)c1ccc(-c2ccccc2C)cc1 | –
13 | < 1 | 95 | 49.5 | CCCOc1ccc(C[C@@H](Cc2ccccc2)C(=O)O)cc1CNC(=O)c1ccc(-c2ccccc2F)cc1 | –
14 | 301 (≈ 591 µM) | 65 | 34.6 | CCCOc1ccc(C[C@@H](Cc2ccccc2)C(=O)O)cc1CNC(=O)c1ccc(-c2ncccn2)cc1 | Activity (OCUM-2MD3 [9]): Dose-dependent effect; Activity [11]: Active; Activity [5]: Active; Activity [6]: Active
15 | < 1 | 99.7 | 28.7 | CCCOc1ccc(C[C@@H](Cc2ccccc2)C(=O)O)cc1CNC(=O)c1ccc(-c2cccc(F)c2)cc1 | –

— ChEMBL document CHEMBL2375286, “Design and synthesis of a series of α-benzyl phenylpropanoic acid-type peroxisome proliferator-activated receptor (PPAR) gamma partial agonists with improved aqueous solubility” (Bioorg Med Chem, 2013)
